The test system of test [1] is MES-SA. Nature of the test: Cytotoxicity against human MES-SA cells assessed as cell growth inhibition incubated for 144 hrs by fluorescence microplate reader assay. Type of test: functional, cell-based. The method in brief:
(§1)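 MES-SA (mCherry) and doxorubicin-selected Dx5 (eGFP; pretreated with 500 nM doxorubicin to keep P-gp expression) co-cultured, 1250 cells each per well, settled overnight. Serial dilutions added, 144 h incubation. Viability read by fluorescence (mCherry ex 585/em 610 nm; eGFP ex 485/em 510 nm). IC50 by automated curve evaluation; two-sided unpaired t-test.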

The subject of test [2] is MES-SA/Dx5. Nature of the test: Cytotoxicity against multidrug resistance human MES-SA/Dx5 cells assessed as cell growth inhibition incubated for 144 hrs by fluorescence microplate reader assay. Type of test: functional, cell-based. To be noted: MES-SA/Dx5, 144 h. The method, boiled down: as §1
Test [3] is described as follows: Resistance ratio of IC50 for cytotoxicity against multidrug resistance human MES-SA/Dx5 cells to IC50 for cytotoxicity against human MES-SA cells. Type of test: functional.
For test [4], the system named is MES-SA. Nature of the test: Cytotoxicity against human MES-SA cells assessed as cell growth inhibition incubated for 144 hrs in presence of P-gp inhibitor Tariquidar by fluorescence microplate reader assay. Type of test: functional, cell-based. The method in brief:
(§2)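 Co-culture of fluorescent MES-SA (mCherry) and Dx5 (eGFP, doxorubicin 500 nM pretreated) exposed to serial dilutions plus 0.4 µM tariquidar for 144 h. Per-line fluorescence read-out gave IC50. Resistance ratio = IC50 Dx5 / IC50 MES-SA; significance by two-sided unpaired t-test.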

For test [5], the system named is MES-SA/Dx5. Nature of the test: Cytotoxicity against multidrug resistance human MES-SA/Dx5 cells assessed as cell growth inhibition incubated for 144 hrs in presence of P-gp inhibitor Tariquidar by fluorescence microplate reader assay. Type of test: functional, cell-based. The conditions noted are these: MES-SA/Dx5, 144 h. The method, boiled down:
as §2

The nature of test [6]: Resistance ratio of IC50 for cytotoxicity against multidrug resistance human MES-SA/Dx5 cells in presence of P-gp inhibitor Tariquidar to IC50 for cytotoxicity against human MES-SA cells in presence of P-gp inhibitor Tariquidar. Type of test: functional. The method in brief: as §2
Test [7] deals with MES-SA/Dx5. Nature of the test: Inhibition of P-gp in multidrug resistance human MES-SA/Dx5 cells assessed as inhibition of calcein-AM efflux at 20 uM incubated for 15 mins by calcein-AM staining based flow cytometry analysis.
In test [8] the test system is MES-SA/Dx5. The experiment in a line: Cytotoxicity against multidrug resistance human MES-SA/Dx5 cells assessed as reduction on calcein accumulation by measuring cell distribution at 20 uM incubated for 15 mins by calcein-AM staining based flow cytometry analysis. Type of test: functional. Also noted: scale not given: the % may be the effect or the level left. The conditions noted are these: 0.25 h. The method in brief:
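Non-fluorescent Dx5 cells, 250 000 per tube, washed in serum-free DMEM, preincubated 5 min at 37 °C with compound at 20 µM. Calcein-AM then added (250 nM final) for 10 min more. Stopped with ice-cold PBS and kept on ice. Calcein fluorescence measured by flow cytometry, TO-PRO-3 live/dead gating. Controls: 20 µM verapamil, medium only.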

The subject of test [9] is MES-SA/Dx5. Nature of the test: Cytotoxicity against multidrug resistance human MES-SA/Dx5 cells assessed as inhibition of calcein-AM efflux at 20 uM incubated for 15 mins in presence of metal chelator EDTA by calcein-AM staining based flow cytometry analysis. Type of test: functional, cell-based. The method, boiled down: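 Calcein accumulation in non-fluorescent Dx5 cells, 250 000 per tube, with every step from preincubation to measurement in PBS containing 1 µM EDTA. Cells preincubated 5 min with 20 µM compound, then 250 nM calcein-AM for 10 min at 37 °C. Read by flow cytometry with TO-PRO-3 live/dead stain. Controls: verapamil 20 µM, no inhibitor.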

Structures are written as SMILES. Active and inactive are the calls of the source. No cut-off for these calls is given here.

As for `CC[C@H]1CN2CC[C@H]1C[C@H]2[C@@H](N)c1ccnc2ccc(OC)cc12`, the IC50 – broadly, the midpoint of a concentration-inhibition curve – in test [1] worked out at 80 µM; in test [2] it was 105 µM; in [4] it was 82 µM; in test [5], 48 µM. The results for the “Ratio IC50” value in test [3] and in test [6] were 1.3 and 0.6, respectively.
With `CC[C@H]1CN2CC[C@H]1C[C@H]2[C@H](O)c1ccnc2ccc(OC)cc12` [HYDROQUININE], the values for the IC50 in test [1] and in test [2] were 48 µM and 47 µM, respectively. For the same compound, the “Ratio IC50” value in test [3] came to 1.
Take `COc1cccc2c1C(=O)c1c(O)c3c(c(O)c1C2=O)C[C@@](O)(C(=O)CO)C[C@@H]3O[C@H]1C[C@H](N)[C@H](O)[C@H](C)O1` [DOXORUBICIN]: the results for the “Ratio IC50” value in [3] and in test [6] were 62.5 and 0.8, respectively.
As for `C=C[C@H]1CN2CC[C@H]1C[C@H]2[C@H](O)c1ccnc2ccc(OC)cc12` [QUININE], the IC50 in test [1] is 93 µM; in [2] it was 67 µM; in [4], 91 µM; in test [5], 43 µM. For the same compound, the “Ratio IC50” value in test [3] is given as 0.7; in [6], 0.5. Moreover, the outcome in test [7] was Active.
Turning to `CC[C@H]1CN2CC[C@H]1C[C@H]2[C@@H](Nc1c(Nc2cc(C(F)(F)F)cc(C(F)(F)F)c2)c(=O)c1=O)c1ccnc2ccc(OC)cc12`, the IC50 stood at 3.6 µM in test [1], 11 µM in test [2], 4.4 µM in test [4] and 2.3 µM in [5]. The entries for the “Ratio IC50” value in test [3] and in test [6] were 2.9 and 0.5, respectively.
Turning to `C=C[C@H]1CN2CC[C@H]1C[C@H]2[C@@H](Nc1c(Nc2cc(C(F)(F)F)cc(C(F)(F)F)c2)c(=O)c1=O)c1ccnc2ccc(OC)cc12`, the IC50 worked out at 4.2 µM in test [1], 12 µM in test [2], 4.9 µM in test [4] and 2.7 µM in test [5]. The “Ratio IC50” value in [3] stood at 3; in [6], 0.5. In [7], the outcome was Active.
Take `C#C[C@H]1CN2CC[C@H]1C[C@H]2[C@@H](NC(=S)Nc1cc(C(F)(F)F)cc(C(F)(F)F)c1)c1ccnc2ccc(OC)cc12`: the 50% inhibitory concentration (IC50) in test [1] stood at 4.2 µM; in test [2], 3.9 µM. Besides, the “Ratio IC50” value in test [3] was 0.9.
As for `C#C[C@H]1CN2CC[C@H]1C[C@H]2[C@@H](Nc1c(Nc2cc(C(F)(F)F)cc(C(F)(F)F)c2)c(=O)c1=O)c1ccnc2ccc(OC)cc12`, the IC50 in test [1] worked out at 3.9 µM; in test [2], 14 µM; in [4], 5.5 µM; in test [5], 2.3 µM. The “Ratio IC50” value in [3] came to 3.7; in test [6], 0.4.
For `Oc1c(CN2CCCCC2)ccc2cccnc12`, in [3], the “Ratio IC50” value was found to be 0.1.
For the compound `C#C[C@H]1CN2CC[C@H]1C[C@H]2[C@H](O)c1ccnc2ccc(OC)cc12`, the IC50 in [1] came out at 111 µM; in [2], 85 µM; in test [4], 117 µM; in test [5], 79 µM. In addition, the results for the “Ratio IC50” value in [3] and in [6] were 0.8 and 0.7, respectively.
Regarding `C#C[C@H]1CN2CC[C@H]1C[C@H]2[C@@H](N)c1ccnc2ccc(OC)cc12`, the IC50 came to 29 µM in test [1], 161 µM in test [2], 30 µM in [4] and 146 µM in test [5]. Further, the “Ratio IC50” value was determined as 5.6 in [3] and 4.9 in test [6].
On to `CC[C@H]1CN2CC[C@H]1C[C@H]2[C@@H](Nc1c(NCc2ccccc2)c(=O)c1=O)c1ccnc2ccc(OC)cc12`, for which the half-inhibitory concentration (IC50) worked out at 3.1 µM in [1], 21 µM in test [2], 3.9 µM in test [4] and 3.4 µM in [5]. Moreover, the “Ratio IC50” value stood at 6.6 in test [3] and 0.9 in test [6]. For the same compound, the Activity in test [8] is on record as 53.1%. The outcome in test [9] was Active.
Regarding `C=C[C@H]1CN2CC[C@H]1C[C@H]2[C@@H](N)c1ccnc2ccc(OC)cc12`, the IC50 in test [1] was 81 µM; in test [2], 197 µM; in [4], 115 µM; in test [5] it was 121 µM. In addition, the “Ratio IC50” value in test [3] is recorded as 2.4; in [6] it was 1. In addition, the result in [7] was Active.
`CC[C@H]1CN2CC[C@H]1C[C@H]2[C@@H](NC(=S)Nc1cc(C(F)(F)F)cc(C(F)(F)F)c1)c1ccnc2ccc(OC)cc12`: the IC50 in test [1] amounted to 1.3 µM; in [2], 1.5 µM; in test [4], 1 µM; in [5], 0.9 µM. Also, the “Ratio IC50” value is on record as 1.2 in test [3] and 0.8 in test [6].
As to `C=C[C@H]1CN2CC[C@H]1C[C@H]2[C@@H](NC(=S)Nc1cc(C(F)(F)F)cc(C(F)(F)F)c1)c1ccnc2ccc(OC)cc12`, the IC50 is 2.3 µM in test [1] and 2.8 µM in test [2]. The “Ratio IC50” value in test [3] is 1.2. In test [7], the outcome was Active.
In the case of `CC[C@H]1CN2CC[C@H]1C[C@H]2[C@@H](Nc1c(NCc2ccccc2)c(=S)c1=S)c1ccnc2ccc(OC)cc12`, the half-maximal inhibitory concentration (IC50) in test [1] was determined as 57 µM; in test [2], 65 µM; in [4], 56 µM; in [5], 50 µM. Besides, the “Ratio IC50” value in test [3] came out at 1.1; in test [6], 0.9. Besides, in [7], the result was Active.

(Values after ChEMBL document CHEMBL5126583, “Cytotoxicity of cinchona alkaloid organocatalysts against MES-SA and MES-SA/Dx5 multidrug-resistant uterine sarcoma cell lines” (Bioorg Med Chem, 2022).)
